From ChEMBL document CHEMBL1137007, “Synthesis of 4-substituted pyrido[2,3-d]pyrimidin-4(1H)-one as analgesic and anti-inflammatory agents” (Bioorg Med Chem Lett, 2009)

Experiments:
Rattus norvegicus [1] = experiment: Antiinflammatory activity in rat assessed as inhibition of carrageenan-induced paw oedema at 10 mg/kg, po after 2 hrs; format: functional; parameters: scale not given: the % may be the effect or the level left
How it was run: (§1)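 Rats, six per group, were dosed orally (10 or 20 mg/kg, suspension in 1% carboxymethyl cellulose) before carrageenan paw injection. Paw volume was read by mercury-displacement plethysmography just before and 30 min, 1, 2 and 3 h after carrageenan. %inhibition = 100[1 − (a − x)/(b − y)], with the test group's pre/post volumes set against the vehicle control group's. Reported as mean ± SEM (n = 6) with ANOVA.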

Mus musculus [2] = experiment: Analgesic activity in Wister albino mice at 10 mg/kg, po after 1 hr by tail-flick test
Rattus norvegicus [3] = experiment: Toxicity in Wistar albino rat assessed as ulcer index at 20 mg/kg, ip administered once daily for 3 days; format: organism-based; parameters: dose 20 mg/kg, route intraperitoneal; settings: in vivo, 72 h
How it was run: (§2)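 Wistar albino rats of either sex (150–200 g), six per group, housed at 25 °C, 45–55% RH, 12-h light/dark cycle and acclimatized one week. Dosing was intraperitoneal as a suspension in 10% v/v Tween-80, with a vehicle-only control group. Animals were fasted 36 h, then pylorus-ligated (Shay method) on day 4 and sacrificed 4 h later for ulcer index. Values are mean ± SEM (n = 6), analysed by one-way ANOVA.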

Rattus norvegicus [4] = experiment: Antiinflammatory activity in rat assessed as inhibition of carrageenan-induced paw oedema at 20 mg/kg, po after 3 hrs; format: functional; parameters: scale not given: the % may be the effect or the level left; how it was run: as §1
Rattus norvegicus [5] = experiment: Antiinflammatory activity in rat assessed as inhibition of carrageenan-induced paw oedema at 10 mg/kg, po after 30 mins; format: functional; parameters: scale not given: the % may be the effect or the level left; how it was run: as §1
Mus musculus [6] = experiment: Analgesic activity in Wister albino mice at 10 mg/kg, po after 30 mins by tail-flick test
Rattus norvegicus [7] = experiment: Antiinflammatory activity in rat assessed as inhibition of carrageenan-induced paw oedema at 20 mg/kg, po after 2 hrs; format: functional; parameters: scale not given: the % may be the effect or the level left; how it was run: as §1
Rattus norvegicus [8] = experiment: Antiinflammatory activity in rat assessed as inhibition of carrageenan-induced paw oedema at 10 mg/kg, po after 1 hr; format: functional; parameters: scale not given: the % may be the effect or the level left; how it was run: as §1
Mus musculus [9] = experiment: Analgesic activity in Wister albino mice at 20 mg/kg, po after 30 mins by tail-flick test
Mus musculus [10] = experiment: Analgesic activity in Wister albino mice at 20 mg/kg, po after 1 hr by tail-flick test
Mus musculus [11] = experiment: Analgesic activity in Wister albino mice at 20 mg/kg, po after 3 hrs by tail-flick test
Rattus norvegicus [12] = experiment: Antiinflammatory activity in rat assessed as inhibition of carrageenan-induced paw oedema at 20 mg/kg, po after 1 hr; format: functional; parameters: scale not given: the % may be the effect or the level left; how it was run: as §1
Mus musculus [13] = experiment: Analgesic activity in Wister albino mice at 20 mg/kg, po after 2 hrs by tail-flick test
Mus musculus [14] = experiment: Analgesic activity in Wister albino mice at 10 mg/kg, po after 2 hrs by tail-flick test
Rattus norvegicus [15] = experiment: Antiinflammatory activity in rat assessed as inhibition of carrageenan-induced paw oedema at 20 mg/kg, po after 30 mins; format: functional; parameters: scale not given: the % may be the effect or the level left; how it was run: as §1
Rattus norvegicus [16] = experiment: Antiinflammatory activity in rat assessed as inhibition of carrageenan-induced paw oedema at 10 mg/kg, po after 3 hrs; format: functional; parameters: scale not given: the % may be the effect or the level left; how it was run: as §1
Mus musculus [17] = experiment: Analgesic activity in Wister albino mice at 10 mg/kg, po after 3 hrs by tail-flick test
Mus musculus [18] = experiment: Analgesic activity in Wister albino mouse at 20 mg/kg, po after 1 hr by tail-flick test
Rattus norvegicus [19] = experiment: Toxicity in Wistar albino rat assessed as ulcer index at 200 mg/kg, ip administered once daily for 3 days; format: organism-based; parameters: dose 200 mg/kg, route intraperitoneal; settings: in vivo, 72 h; how it was run: as §2

N#Cc1c(N)nc2[nH]c(=S)[nH]c(=O)c2c1-c1ccc(N2CCOCC2)cc1
Activity (Rattus norvegicus [1]): 50%
Activity (Mus musculus [2]): 47%
UI (Rattus norvegicus [3]): 0.54
Activity (Rattus norvegicus [4]): 47%
Activity (Rattus norvegicus [5]): 41%
Activity (Mus musculus [6]): 45%
Activity (Rattus norvegicus [7]): 63%
Activity (Rattus norvegicus [8]): 48%
Activity (Mus musculus [9]): 59%
Activity (Mus musculus [10]): 63%
Activity (Mus musculus [11]): 43%
Activity (Rattus norvegicus [12]): 61%
Activity (Mus musculus [13]): 66%
Activity (Mus musculus [14]): 53%
Activity (Rattus norvegicus [15]): 50%
Activity (Rattus norvegicus [16]): 36%
Activity (Mus musculus [17]): 31%

N#Cc1c(N)nc2[nH]c(=S)[nH]c(=O)c2c1-c1ccc(N2CCCCC2)cc1
Activity (Rattus norvegicus [1]): 45%
Activity (Mus musculus [18]): 64%
Activity (Mus musculus [2]): 51%
UI (Rattus norvegicus [3]): 0.58
Activity (Rattus norvegicus [4]): 36%
Activity (Rattus norvegicus [5]): 35%
Activity (Mus musculus [6]): 46%
Activity (Rattus norvegicus [7]): 51%
Activity (Rattus norvegicus [8]): 37%
Activity (Mus musculus [9]): 63%
Activity (Mus musculus [11]): 47%
Activity (Rattus norvegicus [12]): 49%
Activity (Mus musculus [13]): 69%
Activity (Mus musculus [14]): 55%
Activity (Rattus norvegicus [15]): 45%
Activity (Rattus norvegicus [16]): 29%
Activity (Mus musculus [17]): 39%

CC(=O)Oc1ccccc1C(=O)O [ASPIRIN]
UI (Rattus norvegicus [19]): 1.73

O=C([O-])Cc1ccccc1Nc1c(Cl)cccc1Cl.[Na+] [DICLOFENAC SODIUM]
Activity (Rattus norvegicus [1]): 39%
Activity (Mus musculus [2]): 43%
UI (Rattus norvegicus [3]): 1.65
Activity (Rattus norvegicus [4]): 42%
Activity (Rattus norvegicus [5]): 32%
Activity (Mus musculus [6]): 37%
Activity (Rattus norvegicus [7]): 60%
Activity (Rattus norvegicus [8]): 38%
Activity (Mus musculus [9]): 46%
Activity (Mus musculus [10]): 55%
Activity (Mus musculus [11]): 39%
Activity (Rattus norvegicus [12]): 52%
Activity (Mus musculus [13]): 62%
Activity (Mus musculus [14]): 45%
Activity (Rattus norvegicus [15]): 45%
Activity (Rattus norvegicus [16]): 33%
Activity (Mus musculus [17]): 33%
